D1 mod = D1 CRE-luciferase signal change, two-sided – cell-based, HEK293 D1, dopamine EC30, D1 allosteric modulator project, primary screen; D(1A) dopamine receptor (Homo sapiens), P21728; dopamine EC30 potentiation; actives deviate in either direction; B-score at 10 µM; actives 5.9% (n = 58,000);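 active = luminescence count or its row- and column-corrected plate score outside the 99.7% band of the plate's sample wells, on either side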
SF-1 act = activators of human SF-1, primary screen, cell-based, CHO-K1, Gal4-SF-1 LBD, luciferase luminescence; CHO-K1 Gal4-SF-1 LBD luciferase reporter; % increase over DMSO SF-1-specific signal; activation, % at 10 µM; actives 1.9% (n = 65,000);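 active = activation above the mean activation of all tested compounds plus 3 SD, cut at about 50% in these data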
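Material: Transient Gal4-SF-1 LBD reporter, CHO-K1 | Input: 4,000 cells/well | Dosing: One dose, 10 µM compound, 1% DMSO | Incubation: 20 h compound treatment, 37 °C | Detection: SteadyLite luciferase luminescence | Evaluation: Percent activation relative to DMSO median and mock-transfected background | Benchmarks: DMSO-treated SF-1-transfected cells as negative, DMSO-treated mock-transfected cells lacking SF-1 as background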
M1 ag = M1 muscarinic receptor agonists, primary screen, CHO-M1 cells, Fluo-4 calcium, agonist mode; Fluo-4 calcium fluorescence; hits give high values; B-score at 10 µM; actives 3% (n = 64,000); AID 626, 2007;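 active = fluorescence rise, raw or as B-score row- and column-corrected plate score, outside the 99.7% band of its plate's samples, either direction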
RORa activator = activators of orphan receptor RORA, primary screen, cell-based, luminescence. CHO-K1 Gal4-RORA LBD luciferase reporter; percent increase over mock-subtracted basal signal. activation, % at 10 µM. actives 1.5% (n = 65,000). AID 560, 2006;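 active = activation above the mean of all tested compounds plus 3 SD, cut at about 49% in these data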;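 note: 0% = DMSO-treated RORA cells and 100% = added signal equal to DMSO minus mock-transfected cells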
Target sequence (P35398 whole entry, looked up, the tested form may be a part): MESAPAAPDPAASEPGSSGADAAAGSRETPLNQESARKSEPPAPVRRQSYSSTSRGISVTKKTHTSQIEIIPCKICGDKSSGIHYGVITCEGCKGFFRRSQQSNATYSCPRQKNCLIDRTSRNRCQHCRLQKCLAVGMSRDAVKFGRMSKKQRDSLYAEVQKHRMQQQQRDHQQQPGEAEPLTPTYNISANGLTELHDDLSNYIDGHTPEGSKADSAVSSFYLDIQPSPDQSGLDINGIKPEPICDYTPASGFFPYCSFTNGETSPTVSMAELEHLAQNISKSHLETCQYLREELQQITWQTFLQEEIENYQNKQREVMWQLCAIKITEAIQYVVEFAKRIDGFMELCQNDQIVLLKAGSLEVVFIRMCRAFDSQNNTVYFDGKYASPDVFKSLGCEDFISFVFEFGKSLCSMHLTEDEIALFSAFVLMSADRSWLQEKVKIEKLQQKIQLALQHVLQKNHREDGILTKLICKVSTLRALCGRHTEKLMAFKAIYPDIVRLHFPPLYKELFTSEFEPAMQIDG
Htt clearance = clearance of mutant huntingtin inclusions, primary screen, imaging, HeLa Exon1htt(103Q)mCFP, confocal imaging | aggregate imaging; zero = plate's median compound well | inhibition, % at 1.5 µM | actives 0.42% (n = 47,000);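 active = inhibition of aggregate fluorescence above about 70%, also judged a hit by eye on the cell image, limit read from the data, passing the limit was not always enough; inconclusive = no rule stated for this call; inactive = not judged a hit on image review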;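 note: cells exposed to compound for three days before fixation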
M1 antagonist = antagonists of rat M1 muscarinic receptor. CHO-M1 cells, Fluo-4 calcium, ACh EC80 antagonist mode; hits give low values. B-score at 10 µM. actives 3.4% (n = 64,000). AID 628, 2007;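 active = calcium fluorescence response, raw or row-and-column corrected B-score, differing from the plate sample mean either way at a set confidence level, mostly lower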
* marks the source's active call; other numbers are inactive results; u = inconclusive; x = not tested or not shown. Hits are enriched below; roughly 11% of the tested compounds scored in any of these assays.

SMILES	D1 mod	SF-1 act	M1 ag	RORa activator	Htt clearance	M1 antagonist
COc1ccc(-n2ccnc2SCC(=O)Nc2ccc(OC)cc2OC)cc1	3.3	8	-1.5	-4	9	0.12
Cc1nnc(C)n1N1C(=O)c2cccc3cccc(c23)C1=O	-0.38	-4	0.5	-9	x	-0.7
Nc1nnc(CCC2CCCCC2)s1	x	22	-0.13	9	12	-0.6
COc1ccc(Cn2c(C3CC3)nc3ccc(NC(C)=O)cc3c2=O)cc1	0.99	58*	-0.19	77*	-18	0.56
Cc1ccc(-c2nc(Nc3ccccc3)n[nH]2)cc1	-1.4	64*	0.52	63*	x	0
CCCc1cc(=O)n2[nH]c(C)cc2n1	0.14	-10	-0.19	9	x	-1.8
Nc1nc2c(s1)CCc1c-2cnn1-c1ccccc1	0.18	91*	-0.2	17	20	1.2
CCOCCc1nnc(NC(=O)c2cccs2)s1	-0.041	7	-0.13	-2	x	-0.37
CN1CCN(S(=O)(=O)c2ccc(Br)s2)CC1	-0.36	-24	-0.099	63*	x	-0.46
O=C1COc2ccc3ccccc3c2CN1	0.11	-7	0.38	-7	x	0.66
COc1ccc2nc(NC(=O)c3cc(C)oc3C)sc2c1	x	x	x	x	22	x
CCOC(=O)N1CCN(C(=O)c2ccccc2CCc2ccccc2)CC1	-0.1	-3	x	-6	x	x
COc1cc2cc(C(c3nnnn3C(C)(C)C)N3CCC(C)CC3)c(=O)[nH]c2cc1OC (centres undefined)	x	x	x	x	65	x
O=S(=O)(NCCSc1nnnn1-c1ccccc1)c1cccs1	0.007	54*	-1.1	22	12	1.1
CC12CCC(C(=O)N(c3ccccn3)c3ccccn3)(OC1=O)C2(C)C (centres undefined)	-1.4	-6	0.69	-9	x	-0.37
O=C(COc1ncnc2scc(-c3ccc(Cl)cc3)c12)NCc1ccco1	x	x	x	x	-75	x
COc1ccc2nc(NCc3ccccc3)[nH]c2c1	-4.1*	36	-0.13	52*	x	0.15
CC(=O)c1cc(-c2nc3ccccc3n2C)n(C)c1	0.35	-4	-0.37	-14	71*	0.32
CCCCSc1nnc(-c2ccccc2N)c(=O)[nH]1	-1	35	-0.021	58*	x	0.19
Cc1ccc2nc(NC(=O)c3cccs3)sc2c1	-2.8	-41	0.91	-14	x	1
O=C(Cn1ncc2c(=O)oc3ccccc3c21)Nc1nc2ccccc2s1	0.012	-8	-0.77	0	18	0.029
CCOC(=O)N1CCN(C(=O)c2ccc3c(=O)n(CCc4ccccc4)c(=S)[nH]c3c2)CC1	-1.6	2	-0.39	-7	x	-0.17
Cc1ccc2oc(-c3ccc(NC(=O)CC(C)C)cc3)nc2c1	-0.53	44	0.56	55*	x	0.078
C(=N\c1nc2ccccc2n1Cc1ccccc1)/c1cccs1	-0.37	2	0.31	0	x	-0.48
CCn1ncc(C2=NOC(C(=O)Nc3c(C)nn(Cc4ccc(F)cc4)c3C)C2)c1C (centres undefined)	-1.7	0	-2.5*	26	x	-0.18
SMILES	D1 mod	SF-1 act	M1 ag	RORa activator	Htt clearance	M1 antagonist
CCC1C(=O)n2nc(-c3ccccc3)cc2N=C1C (centres undefined)	-2.3	91*	0.048	36	7	-0.0016
O=C(Nc1cccnc1N1CCOCC1)c1cc2ccccc2oc1=O	4.2*	4	0.45	9	x	-0.072
COc1ccc(CCN2C(=O)c3ccncc3C2=O)cc1OC	x	x	x	x	18	x
COc1cc(C(=O)Nc2ccc(N(C)C)cc2)cc(OC)c1OC	-0.27	62*	0.27	84*	-106	-0.36
Cc1c(C(C)O)nnn1-c1nonc1N (centres undefined)	0.34	-1	-0.034	16	-2	0.2
COc1ccccc1C1NC(=O)NC(C)=C1C(C)=O (centres undefined)	-0.17	0	0.3	12	71*	-1.4
O=C(O)CSCC(=O)NCc1ccccc1	0.23	-13	0.024	-6	x	0.92
CN(CC(=O)NCCC1=CCCCC1)S(=O)(=O)c1ccc2c(c1)CCC(=O)N2	0.39	3	0.13	-7	-40	0.55
Cc1ccc(C(C)C)c(OCC(O)CN2CC(C)OC(C)C2)c1 (centres undefined)	-3.5*	17	0.14	-20	x	-0.041
O=C(c1ccccc1)c1ccc(N2CCOCC2)c(F)c1	-1.1	46	-0.38	74*	x	0.00084
CCn1ncc(C2=NOC(C(=O)Nc3c(C)n(C)n(-c4ccccc4)c3=O)C2)c1C (centres undefined)	0.38	12	-0.28	2	23	0.35
Cc1occc1C(=O)Nc1ccc2c(c1)OCO2	-2.1	53*	0.56	18	x	0.3
O=C(O)CCC(=O)OCC1CCCO1 (centres undefined)	-0.093	2	-1.1	-25	-51	0.11
CCOC(=O)c1sc2nc3c(cc2c1N)COC(C)(C)C3	-0.047	53*	0.017	39	-16	-1.4
CNC(=O)c1cc2c(=O)n3cc(C)ccc3nc2n(Cc2ccco2)c1=N	0.55	-2	-1.9	14	x	-0.16
CCOC(=O)CCC(=O)N1CCNC(=O)C1	x	x	0.72	x	x	2.2*
Cc1ccc(-c2nc3cnccn3c2Nc2ccccc2)o1	1.2	37	-0.053	49*	x	0.037
O=S(=O)(CC(CN1CCCC1)N1CCCC1)c1ccc2ccccc2c1 (centres undefined)	-2.1	-34	0.17	-28	-51	1.1
COCc1cc(Sc2ccc(Cl)cc2Cl)nc(-c2ccccc2)n1	x	x	x	x	-19	x
O=c1oc2c(CN3CCOCC3)c(O)ccc2c2c1CCC2	-0.42	-7	-0.095	-24	-29	0.05
Cc1cc2nc(NC3=NCN(Cc4ccc5c(c4)OCO5)CN3)nc(C)c2cc1C	x	-10	0.073	-26	x	-5.1*
Cc1cccc(-c2noc(CCCC(=O)Nc3cccnc3)n2)c1	x	-39	-0.46	-11	15	-0.0022
Cc1ccccc1-c1nnc(SCc2ccccc2F)o1	1.2	90*	0.098	75*	x	-0.19
O=c1c([N+](=O)[O-])c(N2CCCCC2)c2ccccc2n1-c1ccccc1	x	x	x	x	-96	x
CCC(C)(C)n1nnnc1C(C(C)C)N1CCSCC1 (centres undefined)	-1.3	1	1.5	0	x	0.47

Screening data from PubChem BioAssay.
